Measurements published in ChEMBL document CHEMBL1177662, “Anti-influenza activity of phenethylphenylphthalimide analogs derived from thalidomide” (Bioorg Med Chem, 2010).
Active and inactive are the calls of the source. The rule behind the calls is not given here.

Key:
[1] = target: Polymerase acidic protein (Influenza A virus (A/Puerto Rico/8/1934(H1N1))) (UniProt P03433); assay: Inhibition of Influenza A (A/PR/8/34/ (H1N1)) RNA polymerase acidin protein endonuclease PA domain assessed as M13mp18 ss DNA at 10 uM
Outline: (§1)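 Recombinant His-tagged PA N-terminal endonuclease domain (residues 1–220), expressed in E. coli and purified by Ni-agarose and anion exchange. 0.35 μg (about 0.1 μM final) in 100 μl buffer at pH 7.3, with 1 μg M13mp18 circular ssDNA substrate and compound at 1 or 10 μM. A no-enzyme control was included. Digestion read by agarose electrophoresis with ethidium bromide staining.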

[2] = target: Polymerase acidic protein (Influenza A virus (A/Puerto Rico/8/1934(H1N1))) (UniProt P03433); assay: Inhibition of Influenza A (A/PR/8/34/ (H1N1)) RNA polymerase acidin protein endonuclease PA domain assessed as M13mp18 ss DNA at 1 uM; outline: as §1
[3] = Cytotoxicity against dog MDCK cells; assay type: cell-based, Canis lupus familiaris
Outline: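 Confluent MDCK monolayers (MEM, 10% FBS, 37 °C) exposed without virus to compound (0.63–80 μM, DMSO vehicle), premixed with trypsin 30 min at 37 °C. Incubated 4 days at 34 °C, 5% CO2. Formaldehyde fixation, naphthol blue black staining of viable cells, OD630 read. Triplicate; CC50 estimated from dose–response curve.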

[4] = system: Influenza A virus; assay: Antiviral activity against Influenza A (A/PR/8/34/ (H1N1)) infected in MDCK cells assessed as inhibition of virus-induced cell death; assay type: functional, organism-based; conditions: A/Puerto Rico/8/1934(H1N1)
Outline: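 Confluent MDCK monolayers (MEM, 10% FBS, 37 °C). Compound (0.63–80 μM, DMSO vehicle) premixed with 100 TCID50 H1N1 PR8 plus trypsin for 30 min at 37 °C, then added to PBS-washed cells. Incubated 4 days at 34 °C, 5% CO2. Formaldehyde-fixed, naphthol blue black stain, OD630 read. Viability scaled to mock (100%) and virus-only (0%) wells. Triplicate; EC50 estimated from dose–response curve.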

Row | Compound | inhibition [1] | inhibition [2] | CC50 [3] [µM] | EC50 [4] [µM]
1 | O=C1c2ccccc2C(=O)N1c1ccc(CCc2ccc(O)cc2)cc1 | inactive | inactive | – | –
2 | O=C1c2c(Cl)c(Cl)c(Cl)c(Cl)c2C(=O)N1c1ccc(/C=C\c2ccccc2)cc1 | inactive | inactive | – | –
3 | COc1ccc(CCc2cccc(N3C(=O)c4c(Cl)c(Cl)c(Cl)c(Cl)c4C3=O)c2)cc1OC | inactive | inactive | – | –
4 | O=C1c2c(Cl)c(Cl)c(Cl)c(Cl)c2C(=O)N1c1cccc(CCc2cccc(O)c2)c1 | inactive | inactive | – | –
5 | O=C1c2c(Cl)c(Cl)c(Cl)c(Cl)c2C(=O)N1c1cccc(CCc2ccc(O)c(O)c2)c1 | inactive | inactive | 44 | > 80
6 | COc1cccc(CCc2ccc(N3C(=O)c4ccccc4C3=O)cc2)c1 | inactive | inactive | – | –
7 | O=C1c2ccccc2C(=O)N1c1ccc(/C=C/c2ccccc2)cc1 | inactive | inactive | – | –
8 | O=C1c2c(Cl)c(Cl)c(Cl)c(Cl)c2C(=O)N1c1ccc(CCc2ccc(O)c(O)c2)cc1 | inactive | inactive | > 80 | 24
9 | COc1ccc(CCc2ccc(N3C(=O)c4ccccc4C3=O)cc2)cc1 | inactive | inactive | – | –
10 | O=C1c2c(Cl)c(Cl)c(Cl)c(Cl)c2C(=O)N1c1ccc(CCc2ccc(O)cc2)cc1 | inactive | inactive | – | –
11 | O=C1c2c(Cl)c(Cl)c(Cl)c(Cl)c2C(=O)N1c1cccc(/C=C/c2ccccc2)c1 | inactive | inactive | – | –
12 | O=C1c2c(Cl)c(Cl)c(Cl)c(Cl)c2C(=O)N1c1ccc(CCc2ccccc2)cc1 | inactive | inactive | – | –
13 | O=C1c2ccccc2C(=O)N1c1ccc(/C=C/c2ccc(O)c(O)c2)cc1 | inactive | inactive | – | –
14 | COc1ccc(CCc2ccccc2N2C(=O)c3ccccc3C2=O)cc1OC | inactive | – | > 80 | > 80
15 | O=C1c2c(Cl)c(Cl)c(Cl)c(Cl)c2C(=O)N1c1ccccc1CCc1ccccc1 | inactive | inactive | – | –
16 | COc1ccc(CCc2ccccc2N2C(=O)c3c(Cl)c(Cl)c(Cl)c(Cl)c3C2=O)cc1OC | inactive | inactive | – | –
17 | O=C1c2c(Cl)c(Cl)c(Cl)c(Cl)c2C(=O)N1c1cccc(/C=C\c2ccccc2)c1 | inactive | inactive | – | –
18 | COc1cccc(CCc2ccc(N3C(=O)c4c(Cl)c(Cl)c(Cl)c(Cl)c4C3=O)cc2)c1 | inactive | inactive | – | –
19 | O=C1c2c(Cl)c(Cl)c(Cl)c(Cl)c2C(=O)N1c1cccc(CCc2ccc(O)cc2)c1 | inactive | inactive | – | –

Row | Compound | inhibition [1] | inhibition [2] | CC50 [3] [µM] | EC50 [4] [µM]
20 | O=C1c2ccccc2C(=O)N1c1ccc(CCc2cccc(O)c2)cc1 | inactive | inactive | > 80 | > 80
21 | COc1ccc(/C=C/c2cccc(N3C(=O)c4c(Cl)c(Cl)c(Cl)c(Cl)c4C3=O)c2)cc1OC | inactive | inactive | – | –
22 | O=C1c2c(Cl)c(Cl)c(Cl)c(Cl)c2C(=O)N1c1ccc(/C=C/c2ccccc2)cc1 | inactive | inactive | – | –
23 | O=C1c2ccccc2C(=O)N1c1cccc(CCc2ccc(O)c(O)c2)c1 | Active | inactive | – | 26
24 | O=C1c2c(Cl)c(Cl)c(Cl)c(Cl)c2C(=O)N1c1ccc(CCc2cccc(O)c2)cc1 | inactive | inactive | – | –
25 | COc1ccc(/C=C/c2ccc(N3C(=O)c4c(Cl)c(Cl)c(Cl)c(Cl)c4C3=O)cc2)cc1OC | inactive | inactive | – | –
26 | O=C1c2c(Cl)c(Cl)c(Cl)c(Cl)c2C(=O)N1c1ccccc1CCc1ccc(O)c(O)c1 | inactive | inactive | – | –
27 | COc1ccc(CCc2ccc(N3C(=O)c4c(Cl)c(Cl)c(Cl)c(Cl)c4C3=O)cc2)cc1OC | inactive | inactive | – | –
28 | O=C1c2ccccc2C(=O)N1c1ccccc1CCc1ccccc1 | inactive | inactive | – | –
29 | O=C1c2c(Cl)c(Cl)c(Cl)c(Cl)c2C(=O)N1c1cccc(CCc2ccccc2)c1 | inactive | inactive | – | –
30 | COc1cccc(CCc2cccc(N3C(=O)c4c(Cl)c(Cl)c(Cl)c(Cl)c4C3=O)c2)c1 | inactive | inactive | – | –
31 | COc1ccc(CCc2ccc(N3C(=O)c4c(Cl)c(Cl)c(Cl)c(Cl)c4C3=O)cc2)cc1 | inactive | inactive | – | –
32 | O=C1c2c(Cl)c(Cl)c(Cl)c(Cl)c2C(=O)N1c1cccc(/C=C/c2ccc(O)c(O)c2)c1 | inactive | inactive | – | –
33 | COc1ccc(CCc2cccc(N3C(=O)c4c(Cl)c(Cl)c(Cl)c(Cl)c4C3=O)c2)cc1 | inactive | inactive | – | –
34 | COc1ccc(CCc2cccc(N3C(=O)c4ccccc4C3=O)c2)cc1OC | inactive | inactive | – | –
35 | COc1ccc(CCc2ccc(N3C(=O)c4ccccc4C3=O)cc2)cc1OC | inactive | inactive | – | –
36 | O=C1c2ccccc2C(=O)N1c1ccccc1CCc1ccc(O)c(O)c1 | Active | inactive | > 80 | 48
37 | O=C1c2ccccc2C(=O)N1c1ccc(CCc2ccccc2)cc1 | inactive | inactive | – | –
